Assay outcomes from PubChem BioAssay.
F508del corr = correctors of CFTR F508del function in bronchial epithelial cells. CFBE cells, YFP halide quenching; stimulated with forskolin plus potentiator P3; % fluorescence drop versus neutral controls. activity (quench increase), % at 7.58 µM. 350,000 compounds, 0.36% hits;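 active means mean added fluorescence quench of at least 8% versus neutral control, with both replicates also reaching 8%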;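 further: cells transiently co-express mutant CFTR-F508del with the halide-sensitive YFP; corrector assay measuring rescue of mutant channel to the surface after 24 h compound exposure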
S100A4 inh HTS = inhibitors of human S100A4 binding to myosin IIA peptide; S100A4/TAMRA-MyoIIA peptide fluorescence polarization; inhibition, % at 10.7 µM; 360,000 compounds, 0.14% hits; AID 652163;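 active means mean inhibition of at least 70% across replicates, with every replicate also reaching that level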
Target sequence (P26447 whole entry, looked up): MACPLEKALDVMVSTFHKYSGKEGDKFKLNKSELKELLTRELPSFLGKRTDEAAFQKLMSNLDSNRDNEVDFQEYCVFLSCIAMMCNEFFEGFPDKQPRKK
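Assay system: human S100A4 monomer with TAMRA-labelled myosin IIA peptide / Buffer or medium: Calcium-containing HEPES buffer, pH 7.2 / Reagent: TAMRA-labelled myosin IIA heavy-chain peptide probe, 5 nM / Compound: one dose per compound / Timing: polarization read 5 min after assay mix addition, stable 5–60 min / Benchmarks: neutral control DMSO, positive control TFP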
Env fusion inh = inhibitors of HIV Env-mediated cell fusion. HeLa-JRFL Env/CEM21 cell fusion, luciferase. 360,000 compounds, 1.1% hits. inhibition, % at 12.3 µM. AID 651610;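 active means mean replicate inhibition score of at least 50 and every replicate individually at or above 50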
E-sel inducer = E-selectin induction on HUVECs. P16581. HUVEC E-selectin immunofluorescence imaging; normalized: neutral wells 0, TNF-alpha wells 100. activation, % at 7.58 µM. 260,000 compounds, 0.37% hits. AID 686992;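 active means mean E-selectin-positive cell signal at least 10% of the positive control, reached in at least 60% of replicates, without over 20% cell loss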
Target sequence (P16581 whole entry, looked up): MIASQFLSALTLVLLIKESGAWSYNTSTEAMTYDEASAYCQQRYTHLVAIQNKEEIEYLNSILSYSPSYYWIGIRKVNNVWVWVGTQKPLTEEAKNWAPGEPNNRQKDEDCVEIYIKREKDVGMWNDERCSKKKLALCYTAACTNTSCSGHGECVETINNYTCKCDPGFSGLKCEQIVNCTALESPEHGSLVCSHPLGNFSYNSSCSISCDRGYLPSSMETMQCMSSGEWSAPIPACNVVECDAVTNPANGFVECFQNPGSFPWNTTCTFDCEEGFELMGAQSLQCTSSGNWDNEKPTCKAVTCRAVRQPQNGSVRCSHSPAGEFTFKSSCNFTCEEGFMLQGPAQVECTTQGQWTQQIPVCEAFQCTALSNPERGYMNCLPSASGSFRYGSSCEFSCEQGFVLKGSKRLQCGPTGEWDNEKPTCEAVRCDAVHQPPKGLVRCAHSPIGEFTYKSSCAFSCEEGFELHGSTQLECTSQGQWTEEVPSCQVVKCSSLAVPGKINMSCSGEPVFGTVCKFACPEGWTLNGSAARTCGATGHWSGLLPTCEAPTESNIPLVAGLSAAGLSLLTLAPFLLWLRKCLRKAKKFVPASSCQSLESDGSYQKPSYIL
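System: HUVEC, human umbilical vein endothelial cells; quantity: 3,000 cells/well; buffer or medium: EGM-2 medium, gelatin-coated wells; dosing: single-point compound dose; detection: immunofluorescence imaging; evaluation: % PE-positive cells; benchmarks: TNF-alpha, DMSO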
FGF22 binding = shifts melting point of recombinant human FGF22; Q9HCT0; recombinant FGF22 thermal shift, SYPRO orange fluorescence; percent of sucrose octasulfate shift, DMSO zero; activity (Tm shift, normalised), % at 9.99 µM; 340,000 compounds, 1.5% hits;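 active means mean Tm shift, scaled 0 neutral to 100 positive control, at about 1.3% or above, every replicate too, limit read from the data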
Large screens that a line does not name were inactive; [ ] = remark or other dose. Compounds with a hit are over-represented: about 2.7% of the library has one in this group of screens.

CO[C@@H]1CN(C)C(=O)c2ccc(NS(=O)(=O)CC(F)(F)F)cc2OC[C@@H](C)N(C(=O)c2ccc3c(c2)OCO3)C[C@@H]1C	Env fusion inh 65[16.7 µM] (no result: S100A4 inh HTS, FGF22 binding)
Cc1ccc2c(CN3CCN(S(=O)(=O)c4ccc5c(c4)OCCO5)CC3)cc(=O)oc2c1C	Env fusion inh 92.9 (no result: F508del corr, S100A4 inh HTS, E-sel inducer, FGF22 binding)
Cc1ccc(-c2ccc3c(c2)O[C@H](CN(C)Cc2ccccn2)[C@@H](C)CN([C@H](C)CO)S3(=O)=O)cc1	F508del corr 16
CCCc1cc(=O)[nH]c(SCc2nc3ccc([N+](=O)[O-])cc3[nH]2)n1	FGF22 binding 43
CCCCc1c(-c2cccc(Br)c2)ncn1CCc1ccccc1OC	FGF22 binding 35
C=CCn1c(SCc2csc(-c3ccc(Cl)cc3)n2)nnc1-c1ccccc1OC	Env fusion inh 56.0 (no result: F508del corr)
CC1(Cc2ccc(Cl)c(Cl)c2)C(=O)Nc2ccc(S(=O)(=O)NC3CCCCC3)cc21 (stereo not given)	Env fusion inh 57.1
C[C@@H]1CN([C@@H](C)CO)C(=O)Cc2cc(NC(=O)Nc3ccccc3)ccc2O[C@@H]1CN(C)C(=O)Nc1ccc(C(F)(F)F)cc1	none (no result: S100A4 inh HTS)
COc1ccc(C)cc1Nc1n[n+](-c2ccccc2)c(-c2ccc(C(=O)O)cc2)s1	FGF22 binding 44 (no result: Env fusion inh)
O=C(Nc1ccc(CN2CCOCC2)cc1)c1ccc(Cl)cc1	none (no result: E-sel inducer)
CN(c1ccccc1)S(=O)(=O)c1cccc(NC(=O)CSc2n[nH]c(N)n2)c1	none
Cc1ccccc1OCCCCn1cnc2ccccc21	Env fusion inh 65.2 (no result: F508del corr, S100A4 inh HTS, E-sel inducer, FGF22 binding)
COc1cccc(S(=O)(=O)N2CC3(CCN(C)CC3)c3c([nH]c4cc(OC)ccc34)[C@@H]2CO)c1	none (no result: Env fusion inh, FGF22 binding)
O=c1[nH]c(=O)c2cc([N+](=O)[O-])cc([N+](=O)[O-])c2[nH]1	FGF22 binding 43 (no result: E-sel inducer)
O=C(N/N=C/c1ccc([N+](=O)[O-])cc1)c1ccc(COc2ccccc2-c2ccccc2)cc1	FGF22 binding 44 (no result: E-sel inducer)
CC(=O)c1ccccc1NC(=O)CN1C(=O)NC2(CCCCCCC2)C1=O	none (no result: Env fusion inh)
C[C@H]1CN([C@@H](C)CO)C(=O)c2cccc(NC(=O)Nc3ccc(C(F)(F)F)cc3)c2O[C@@H]1CN(C)Cc1ccc(C(F)(F)F)cc1	Env fusion inh inconclusive
CCCCCc1c(-c2ccccc2OC)ncn1CCc1ccccc1OC	Env fusion inh 69
CCN1C(=O)c2cccc3c(S(=O)(=O)N(C(C)=O)c4ccc(OC(C)=O)cc4)ccc1c23	F508del corr 16 (no result: Env fusion inh)
CC(C)CC#Cc1ccc2c(c1)O[C@H](CN(C)C(=O)c1ccccc1F)[C@@H](C)CN([C@H](C)CO)S2(=O)=O	none
C[C@H](CO)N1C[C@H](C)[C@H](CN(C)S(=O)(=O)c2ccccc2)Oc2cc(-c3cccc(F)c3)ccc2S1(=O)=O	Env fusion inh 83[16.7 µM]
CCc1c(C)nc(SCC(=O)NNC(=O)Cc2ccc(OC)cc2)[nH]c1=O	none
CC(C)C(=O)Nc1cccc(COc2ccc(CN(Cc3ccccc3)C(=O)OC(C)(C)C)cc2)c1	Env fusion inh 58
Cc1oc(-c2ccccc2)cc1C(=O)Nc1cccc(/C=C\C(=O)O)c1	FGF22 binding 44 (no result: E-sel inducer)
Cc1noc(C)c1S(=O)(=O)Nc1ccc2c(c1)C(=O)N([C@@H](C)CO)C[C@H](C)[C@@H](CN(C)C(=O)Nc1ccc(F)cc1)OCCCC[C@@H](C)O2	none
CCC(C)C(NC(=O)C(C)NC(=O)CNC(=O)OC(C)(C)C)C(N)=O (stereo not given)	none (no result: E-sel inducer)
Cc1ccc(C(NC(=O)NN2CCN(C)CC2)C(Cl)Cl)cc1F (stereo not given)	none (no result: E-sel inducer)
COc1ccc(NC(=O)CCCOc2ccc(Cl)c(C)c2)cc1S(=O)(=O)N1CCOCC1	Env fusion inh 58.9
CCOc1ccc(NC(=O)c2ccc(NC(=S)NC3CCCCC3)cc2)cc1	none
CO[C@@H]1CN(C)C(=O)c2cc(NC(=O)C3CC3)ccc2OC[C@@H](C)N(C(=O)c2ccccn2)C[C@@H]1C	none (no result: S100A4 inh HTS, Env fusion inh, FGF22 binding)
COc1ccc(CN(C)C[C@@H]2Oc3c(NS(=O)(=O)c4ccc(C)cc4)cccc3C(=O)N([C@@H](C)CO)C[C@H]2C)cc1	none (no result: Env fusion inh)
CCOc1ccc(CCn2c(-c3ccco3)nc3ccccc3c2=O)cc1OCC	Env fusion inh 62 (no result: F508del corr, E-sel inducer, FGF22 binding)
Cc1ccc(Cn2ncc3c(N4CCN(C)CC4)ncnc32)cc1	none
CN1C/C(=C/c2ccncc2)C(=O)/C(=C/c2ccncc2)C1	none (no result: E-sel inducer)
COc1ccccc1N1CCN(C(=O)c2cn(Cc3ccccc3)nc2-c2cccnc2)CC1	none (no result: Env fusion inh)
COc1cccc(/C=N/NC(=S)Nc2cccnc2)c1	none
COCCNC(=O)C1CCCN(C(=O)c2cc(-c3cccs3)oc2C)CC1 (stereo not given)	F508del corr 13.3 (no result: Env fusion inh)
COc1ccc(-c2cn(CC[C@H]3CC[C@@H](NC(=O)Cc4ccccn4)[C@@H](CO)O3)nn2)cc1	none
Cc1ccc(S(=O)(=O)Nc2ccccc2C(O)c2ccccc2)cc1 (stereo not given)	none
Cc1c(NC(=O)COC(=O)C2(c3ccc(F)cc3)CCCC2)c(=O)n(-c2ccccc2)n1C	FGF22 binding 43
O=C(Cn1c(-c2ccccc2)c[n+]2ccsc12)c1ccccc1	none (no result: E-sel inducer)
COc1ccccc1NS(=O)(=O)c1cc(N=N/C(C(=O)Nc2ccc(Cl)cc2)=C(/C)O)ccc1C	F508del corr 11 (no result: Env fusion inh)
CCCCCCCCN1[C@@H](CC(C)=O)c2cc(C(F)(F)F)ccc2S1(=O)=O	Env fusion inh 61.1
CC(C)CC(COCc1cccc(Cl)c1)N1CCN(C(=O)c2cccc(C(F)(F)F)c2)CCC1=O (stereo not given)	Env fusion inh 76
CC(C)(C)OC(=O)C[C@@H]1C/C=C\C[C@H](CC(=O)N[C@H](CO)Cc2ccccc2)C(=O)N[C@H](Cc2ccccc2)COC1=O	none
CCCCCCCC[n+]1cccc2c3ccccc3ccc21	Env fusion inh 83.7
CO[C@H]1CN(C)C(=O)c2ccc(NC(=O)Nc3cccc(F)c3)cc2OC[C@@H](C)N(C(C)=O)C[C@H]1C	Env fusion inh 65[16.7 µM]
CCCN(CCC)c1ncnc2nc[nH]c12	Env fusion inh 61.8
CCCC#Cc1cnc2c(c1)C(=O)N([C@H](C)CO)C[C@H](C)[C@H](CN(C)Cc1ccc(C(=O)O)cc1)O2	none
Cc1cnc(C)c(Nc2nc(C(N)Cc3ccc(C(F)(F)F)cc3)cs2)n1 (stereo not given)	Env fusion inh 106.4
Cc1ccccc1S(=O)(=O)N1[C@@H](c2ccc(F)cc2)C(C(=O)O)=CC[C@H]1c1ccc(Cl)cc1	FGF22 binding 2.2 (no result: E-sel inducer)
COc1cccc(C(=O)N2C[C@H]3[C@@H](c4ccccc42)[C@@H](CO)N3Cc2ccccc2Cl)c1	none (no result: S100A4 inh HTS, Env fusion inh, FGF22 binding)
c1ccc(-c2nnsc2-c2nc3ccccc3[nH]2)cc1	FGF22 binding 43
COc1ccc(NC(=O)Nc2ccc3c(c2)CC(=O)N([C@H](C)CO)C[C@@H](C)[C@@H](CN(C)C(=O)Nc2ccc(F)cc2)O3)cc1	none (no result: Env fusion inh)
COc1ccccc1NS(=O)(=O)c1cc(NC(=O)c2sc3cc(Cl)ccc3c2Cl)ccc1C	FGF22 binding 44 (no result: E-sel inducer)
CC(C)NC(=O)N[C@H]1CC[C@H](CCNC(=O)C2CCC2)O[C@@H]1CO	none
